From publication PMC3488162 (The Journal of investigative dermatology, 2012)
Entries after “also recorded” stand apart in the source; their conditions may differ. Values belong to the compound of their own block, whether it stands above or below them.

Tests used:
Sap = conditions: ref Korting et al., 1999; cited from earlier work
C. albicans [1] = test: Flow cytometric antimicrobial killing assay; format: cell-based, Candida albicans; conditions: for depolarized fungal cells in a population: 1:6 diluted Schaedler broth, DiBAC4(3), flow cytometry, means of one representative experiment in triplicate; for antifungal activity compared between hGAPDH (2-32), LL-37 and hBD-3: 10 μg/ml each
How it was run: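 Candida albicans (strains 143, 277, 526 and SC5314; 1.5×10^6 cells) incubated at 37°C in 1:6-diluted Schaedler broth with test peptide or reference antimicrobial peptides at 10 μg/ml, dissolved in 0.01% acetic acid. Solvent-only controls. After 90 min, DiBAC4(3) membrane-potential dye added for 10 min; cells pelleted and resuspended in PBS. Percentage of depolarized cells counted by flow cytometry, 10,000 events per sample.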

E. coli = test: Flow cytometric antimicrobial killing assay; format: cell-based, E. coli ATCC 25922; conditions: 90 min, 37°C
How it was run: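 E. coli ATCC 25922 (1.5×10^6 cells) in 1:6 diluted Schaedler broth at 37°C. Peptides dissolved in 0.01% acetic acid and added at 10 μg/ml; solvent served as viability control. After 90 min, DiBAC4(3) added for 10 min, cells spun and resuspended in PBS. Percentage of depolarised cells counted by flow cytometry over 10 000 events. One representative experiment run in triplicate.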

E. coli BL21 = test: Broth microdilution, E. coli BL21; format: cell-based; conditions: data not shown
P. aeruginosa PAO = test: Broth microdilution, P. aeruginosa PAO; format: cell-based; conditions: data not shown
[2] = tested on: P. aeruginosa clinical isolate; test: Broth microdilution, P. aeruginosa clinical isolate; format: cell-based; conditions: data not shown
C. albicans [3] = test: Broth microdilution, C. albicans; format: cell-based, Candida albicans; conditions: data not shown
C. albicans [4] = test: Radial diffusion test, C. albicans; format: cell-based, Candida albicans; conditions: different media
Sap2p = Sap2p (Candida albicans, UniProt P0CS83); test: Sap inhibition assay, Sap2; format: biochemical, C. albicans; conditions: as stated in abstract
Sequence of Sap2p (P0CS83 57-398): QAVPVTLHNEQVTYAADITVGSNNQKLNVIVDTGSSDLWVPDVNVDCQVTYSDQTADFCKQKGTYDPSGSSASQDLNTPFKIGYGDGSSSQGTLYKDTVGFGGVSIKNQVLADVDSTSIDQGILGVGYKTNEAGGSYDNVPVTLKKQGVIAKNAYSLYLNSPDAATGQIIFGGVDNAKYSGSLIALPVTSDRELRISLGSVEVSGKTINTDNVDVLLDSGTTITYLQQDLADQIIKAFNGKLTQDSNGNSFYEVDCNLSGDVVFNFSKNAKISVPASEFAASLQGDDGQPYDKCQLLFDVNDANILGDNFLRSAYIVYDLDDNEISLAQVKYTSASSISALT

C. albicans SC5314 = test: Electron microscopy of C. albicans; format: cell-based, Candida albicans; conditions: 125 μg/ml, 24 h, 37 °C
How it was run: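 About 10^6 SC5314 cells/ml held with 125 μg/ml test compound for 24 h at 37 °C, beside an untreated control. Pellets fixed in 2.5% glutaraldehyde/2% formaldehyde (0.05 M phosphate, pH 7.3), post-fixed in 1% OsO4 and embedded in glycid ether. Sections of 20–30 nm stained with uranyl acetate and viewed by transmission EM.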

TR146 epithelial cells = test: LDH release by uninfected epithelial cells; format: cell-based, human
How it was run: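 TR146 buccal cells grown in DMEM with 10% FCS at 37°C, 5% CO2. Tests run in antibiotic-free medium with 5, 10, 50, 100 or 125 μg/ml test compound for 12 and 24 h. Damage read as LDH release. Standard LDH samples spiked with 5 and 125 μg/ml test compound checked for assay interference.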

[5] = tested on: RHE (TR146) infected with C. albicans SC5314; test: Histology of reconstituted human oral epithelium; format: cell-based; conditions: 125 μg/ml, 18 h after infection with C. albicans SC5314
How it was run: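 Multilayer oral RHE infected with 2×10^6 C. albicans SC5314 in 3 g/l TSB/10 mM sodium phosphate, pH 7.2. Test compound at 5–125 μg/ml or none, for 12 and 18 h at 37 °C in 5% CO2 with 100% humidity. Light microscopy scored on 50 sections from five sites per epithelium.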

C. albicans cells = format: cell-based, Candida albicans; conditions: external (5 μg/ml) and endogenous peptide; oral RHE, 12 h; immunofluorescence
How it was run: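 Oral RHE infected with 2×10^6 C. albicans SC5314 in TSB/10 mM sodium phosphate, pH 7.2, with or without 5 μg/ml peptide, for 12 h. Tissue cryofixed; 5-μm sections fixed in PLP, blocked with donkey serum. Stained with affinity-purified rabbit anti-peptide antibody (1:50) and human anti-C. albicans serum (1:60), then Dylight 549/Cy5 secondaries and YOPRO nuclear stain. Confocal imaging at ×400 and ×250.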

C. albicans [6] = test: Annexin V-FITC / propidium iodide staining, apoptotic and necrotic marker; format: cell-based, Candida albicans
[7] = tested on: IL-8 secretion of epithelial cells; test: IL-8 secretion by epithelial cells; format: cell-based, human; conditions: 5 μg/ml, 12 h, n = 6
How it was run: (§1)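 Epithelial cells infected or not with C. albicans SC5314, with or without 5 μg/ml test compound, for 12 h. Cytokine in culture supernatants measured by DuoSet sandwich ELISA. Data are means±SD of duplicate assays from three experiments; 2-tailed paired t test, n = 6.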

[8] = tested on: GM-CSF secretion of epithelial cells; test: GM-CSF secretion by epithelial cells; format: cell-based, human; conditions: uninfected epithelial cells; 5 μg/ml; 12 h; n = 6
How it was run: as §1

[9] = tested on: TLR4 mRNA expression of epithelial cells; test: Epithelial TLR4 mRNA expression; format: cell-based, human; conditions: 5 μg/ml, 12 h, n = 6
How it was run: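 Epithelial cells infected or not with C. albicans SC5314, with or without 5 μg/ml test compound, for 12 h. Total RNA extracted; cDNA made from 1 μg RNA with SuperScript III. qPCR run in duplicate using mean Ct, normalised to a housekeeping gene. Data are means±SD of duplicate assays from three experiments; 2-tailed paired t test, n = 6.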

Sap1p = Sap1p (Candida albicans, UniProt P0CY27); conditions: as stated in abstract
Sequence of Sap1p (P0CY27 51-391): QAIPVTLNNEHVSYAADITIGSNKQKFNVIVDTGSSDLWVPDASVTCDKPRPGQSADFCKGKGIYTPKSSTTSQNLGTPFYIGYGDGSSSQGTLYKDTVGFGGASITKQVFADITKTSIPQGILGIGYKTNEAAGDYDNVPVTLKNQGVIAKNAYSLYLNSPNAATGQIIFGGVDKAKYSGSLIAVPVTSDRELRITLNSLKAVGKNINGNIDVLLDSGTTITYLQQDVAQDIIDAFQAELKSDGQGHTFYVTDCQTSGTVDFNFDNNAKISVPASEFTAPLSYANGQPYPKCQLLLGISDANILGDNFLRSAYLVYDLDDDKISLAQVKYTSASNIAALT

GAPDH = conditions: ref Mookherjee et al., 2009; cited from earlier work
C. albicans [10] = conditions: ref Wu et al., 1999, cited from earlier work
Sap2 = conditions: ref Wu et al., 1999, cited from earlier work
[11] = epithelial cells infected with C. albicans SC5314

Compound: CC(C)(C)NC(=O)[C@@H]1CN(Cc2cccnc2)CCN1C[C@@H](O)C[C@@H](Cc1ccccc1)C(=O)N[C@H]1c2ccccc2C[C@H]1O [indinavir]
inhibition of Sap activity (Sap): inhibit Sap activity

Compound: CC(C)(C)NC(=O)[C@@H]1C[C@@H]2CCCC[C@@H]2CN1C[C@@H](O)[C@H](Cc1ccccc1)NC(=O)[C@H](CC(N)=O)NC(=O)c1ccc2ccccc2n1 [saquinavir]
inhibition of Sap activity (Sap): inhibit Sap activity

growth inhibition (MIC 100%) (E. coli BL21): micromolar concentrations
growth inhibition (MIC 100%) (P. aeruginosa PAO): micromolar concentrations
growth inhibition (MIC 100%) [2]: micromolar concentrations
growth inhibition (MIC 100%) (C. albicans [3]): micromolar concentrations
ED50, inhibition of Sap activity (Sap2p): 200 mg/L
ED50, inhibition of Sap activity (Sap1p): 160 mg/L
Compound: GKVKVGVNGFGRIGRLVTRAAFNSGKVDIVA [hGAPDH (2-32)]
dose dependence of antifungal effect (C. albicans [1]; C. albicans SC5314, 5, 10, 50, 100 and 125 μg/ml, 90 min): dose dependent
effectiveness in killing assay (C. albicans [1]; C. albicans, 5 μg/ml): not very effective
depolarized fungal cells in a population (C. albicans [1]; C. albicans, 10 µg/ml (3.1 µM), 90 min, 37°C): 45%
antifungal activity compared between hGAPDH (2-32), LL-37 and hBD-3 (C. albicans [1]; C. albicans, 90 min, 37°C): not significantly different
depolarized fungal cells in a population (C. albicans [1]; C. albicans, 100 µg/ml, 90 min, 37°C): 90%
depolarizing of the fungi in a population (C. albicans [1]; two of the four tested C. albicans strains, 10 μg/ml, 90 min, 37°C): approximately 50%
sensitivity of C. albicans strains (C. albicans [1]; two other of the four tested C. albicans strains, 10 μg/ml, 90 min, 37°C): slightly lower sensitivity
antibacterial activity compared with LL-37 and hBD-3 (E. coli; 10 μg/ml each): less active against E. coli
antibacterial activity (E. coli; 10 μg/ml, 1:6 diluted Schaedler broth): potent antibacterial activity
antifungal activity (C. albicans [4]): antifungal activity was also demonstrated
ultrastructural changes of C. albicans morphology (C. albicans SC5314): distinct changes of the cell wall, plasma membrane and the cytoplasm; also recorded: enlargement of the fungal cytoplasmic vacuoles, disorganization of the internal organelles and the appearance of yeasts with an empty cytoplasm resembling necrotic ghost cells
toxic mucosal effects (TR146 epithelial cells; low concentrations): without any toxic mucosal effects
toxicity on mammalian cells (TR146 epithelial cells; uninfected epithelial cells, LDH release): low toxicity
morphological alterations of infected RHE [5]: far less marked morphological alterations
number of yeast cells on the mucosal surface [5]: decreased
spongiosis and invasion of keratinocytes by yeast cells [5]: inhibited
edema in infected RHE ([5]; uppermost keratinocyte layers): mild edema
affinity to C. albicans cells (C. albicans cells): strong affinity
internalization by fungal cells (C. albicans cells): internalization by the fungal cells
protoplasts with peripheral annexin V-FITC fluorescence (apoptosis) (C. albicans [6]; 5 μg/ml, 1 h, 37°, 300 fungal cells): 31%
cellular changes after longer treatment or higher doses (C. albicans [6]; treated for longer time with 5 μg/ml or at higher doses): cellular changes characteristic of necrosis
IL-8 secretion [7, 11]: even increased
IL-8 secretion ([7]; uninfected epithelial cells): increased secretion
GM-CSF secretion [8]: increased secretion
TLR4 expression [9, 11]: increased
TLR4 mRNA expression ([9]; uninfected epithelial cells, vs PBS treated controls): increased

Compound: LL-37: antimicrobial peptide LL-37 (Innovagen, Lund, Sweden); human cathelicidin (LLGDFFRKSKEKIGKEFKRIVQRIKDFLRNLVPRTES; Antibacterial peptide LL-37; UniProt P49913 134-170, looked up)
GAPDH as mononuclear cell receptor (GAPDH): GAPDH is relevant for the functioning

Compound: hBD-3: antimicrobial peptide hBD-3 (Peptide Institute, Osaka, Japan) (GIINTLQKYYCRVRGGRCAVLSCLPKEEQIGKCSTRGRKCCRRKK; UniProt P81534 23-67, looked up) [reference compound]
antifungal activity compared between hGAPDH (2-32), LL-37 and hBD-3 (C. albicans [1]; C. albicans, 90 min, 37°C): not significantly different

Compound: lysozyme: antimicrobial protein ubiquitous in human mucosal secretions such as saliva
killing of C. albicans (C. albicans [10]; higher concentrations): killing the organism
growth of C. albicans (C. albicans [10]): inhibited the growth
production of Sap (Sap2; lower concentrations): decreasing the production
secretion of the isoenzyme Sap2 (Sap2): decreased
